SMILES strings stand for the structures.

The subject of assay [1] is Moloney murine leukemia virus. Nature of the assay: Inhibition of Moloney murine leukemia virus reverse transcriptase using (ribocytidylic acid)n(deoxyguanylic acid)12-18 as template primer by liquid scintillation counting. In short, it runs like this: (§1)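 30 μl mix of 50 mM Tris-HCl pH 8.3, 75 mM KCl, 10 mM DTT, 3 mM MgCl₂, 3 μg nuclease-free BSA, 0.5 μg template-primer, 2 mM dTTP or dGTP with 0.5 μCi matching [³H]-dNTP, and 5 units MMLV RT. Incubated 37° for 30 min, stopped with EDTA. Duplicate aliquots spotted on DE-81 paper, washed, and counted by liquid scintillation.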

Assay [2] has as its system Moloney murine leukemia virus. Nature of the assay: Inhibition of Moloney murine leukemia virus reverse transcriptase using (riboadenylic acid)n(deoxythymidylic acid)12-18 as template primer by liquid scintillation counting. In a few lines:
as §1

The nature of assay [3]: Selectivity for Moloney murine leukemia virus reverse transcriptase over Escherichia coli DNA polymerase 1.

Take `O=C1CC(c2ccccc2)Oc2ccccc21` (stereo not drawn): the ID50 in assay [1] and in assay [2] was above 446000 nM in each case.

As for `O=c1c(O)c(-c2ccccc2)oc2ccccc12`, the ID50 in assay [1] and in assay [2] was above 420000 nM throughout.

On to `C[C@H]1O[C@@H](Oc2c(-c3cc(O)c(O)c(O)c3)oc3cc(O)cc(O)c3c2=O)[C@@H](O)[C@@H](O)[C@@H]1O`, for which the figures for the ID50 in assay [1] and in assay [2] were 9690 nM and 10000 nM, respectively.

`C[C@@H]1O[C@@H](OC[C@H]2O[C@@H](Oc3c(-c4ccc(O)c(O)c4)oc4cc(O)cc(O)c4c3=O)[C@H](O)[C@@H](O)[C@@H]2O)[C@H](O)[C@H](O)[C@H]1O`: the ID50 worked out at 7330 nM in assay [1] and 7270 nM in assay [2].

In the case of `O=c1c(O)c(-c2ccc(O)cc2O)oc2cc(O)cc(O)c12`, the figures for the ID50 in assay [1] and in assay [2] were 1010 nM and 1030 nM, respectively. The fold change (FC) in assay [3] came to 10.

Regarding `O=c1cc(-c2ccccc2)oc2cc(O)ccc12`, the ID50 in assay [1] and in assay [2] was above 420000 nM in each case.

`Oc1cc(O)c2c(c1)O[C@H](c1ccc(O)c(O)c1)[C@H](O)C2`: the ID50 in assay [1] turned out to be 2650 nM; in assay [2], 2580 nM.

In the case of `O=c1c(O)c(-c2cc(O)c(O)c(O)c2)oc2cc(O)cc(O)c12`, the ID50 in assay [1] came out at 280 nM; in assay [2] it was 250 nM. The fold change (FC) in assay [3] was found to be 10.

For the molecule `O=c1c(O)c(-c2ccc(O)c(O)c2)oc2cc(O)cc(O)c12`, the ID50 in assay [1] was 170 nM; in assay [2], 200 nM. Also, the fold change (FC) in assay [3] came to 10.

On to `COc1ccc([C@@H]2CC(=O)c3c(O)cc(O)cc3O2)cc1O`, for which the ID50 in assay [1] is 22100 nM; in assay [2], 20900 nM.

Take `O=C1c2c(O)cc(O)cc2OC(c2ccc(O)c(O)c2)C1O` (racemic): the ID50 in assay [1] was 2460 nM; in assay [2] it was 2430 nM. In assay [3], the fold change (FC) was 10.

`O=c1c(O)c(-c2ccc(O)c(O)c2)oc2cc(O)ccc12`: the figures for the ID50 in assay [1] and in assay [2] were 240 nM and 280 nM, respectively.

Turning to `O=c1c(O)c(-c2ccc(O)cc2)oc2cc(O)cc(O)c12`, the ID50 in assay [1] was 1290 nM; in assay [2] it was 1220 nM. This molecule also came in with a fold change (FC) in assay [3] of 10.

Consider `Oc1cc(O)c2c(c1)O[C@H](c1ccc(O)c(O)c1)[C@@H](O)C2`, for which the ID50 was found to be 2860 nM in assay [1] and 2750 nM in assay [2].

Values taken from ChEMBL document CHEMBL1159005, “Inhibitory effects of flavonoids on Moloney murine leukemia virus reverse transcriptase activity” (J Nat Prod, 1992).
